Experimental data taken from ChEMBL document CHEMBL1772982, “In vitro and in vivo trypanocidal activity of flavonoids from Delphinium staphisagria against Chagas disease” (J Nat Prod, 2011).
Active and inactive are the calls of the source.

What was measured:
Trypanosoma cruzi [1] = assay: Antitrypanosomal activity against Trypanosoma cruzi epimastigotes assessed as increase in vacuolization at IC25 concentration after 72 hrs by transmission electron microscopy; format: functional, organism-based
Procedure, shortened: (§1)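 Epimastigotes at 5 × 10^6 cells/mL were exposed to test compounds at their IC25 for 72 h. Morphology was assessed by transmission electron microscopy against untreated parasites.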

Trypanosoma cruzi [2] = assay: Antitrypanosomal activity against epimastigote form of Trypanosoma cruzi assessed as inhibition of parasite growth; format: functional, organism-based
Procedure, shortened: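 Exponential-phase epimastigotes at 2 × 10^6 parasites/mL were exposed to 1, 10, 25, 50 and 100 μM compound in medium containing 0.01% DMSO. Parasites were counted by hemocytometer at 24, 48 and 72 h.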

Trypanosoma cruzi [3] = assay: Antitrypanosomal activity against blood trypomastigote forms of Trypanosoma cruzi infected in BALB/c mouse assessed as decrease in parasitemia at 5 mg/kg, ip administered 7 days post infection once daily for 5 days measured after 40 days post infection by […] relative to control; format: functional; design: scale not given: the % may be the effect or the level left; settings: route intraperitoneal
Procedure, shortened: (§2)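 Female BALB/c mice (6–8 weeks, five per group) were infected ip with 1 × 10^3 bloodstream forms and treated ip in saline on days 7–12 post-infection; controls received vehicle. Every two days, 5 μL tail blood was diluted 1:15 in citrate/lysis buffer (pH 7.2) and parasites counted in a Neubauer chamber. Decrease is relative to the untreated infected group.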

Trypanosoma cruzi [4] = assay: Antitrypanosomal activity against Trypanosoma cruzi epimastigotes assessed as shrinkage of the protozoa at IC25 concentration after 72 hrs by transmission electron microscopy; format: functional, organism-based; procedure, shortened: as §1
Trypanosoma cruzi [5] = assay: Antitrypanosomal activity against blood trypomastigote forms of Trypanosoma cruzi infected in BALB/c mouse assessed as decrease in anti-parasite antibodies level at 5 mg/kg, ip administered 7 days post infection once daily for 5 days measured after […] by ELISA relative to control; format: functional, organism-based; design: dose 5 mg/kg
Procedure, shortened: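 Female BALB/c mice (6–8 weeks) were infected ip; groups of four received ip treatment days 7–12 post-infection. Sera taken on days 40 and 90 were diluted 1:100 and run in ELISA against excreted Fe-SOD antigen from epimastigotes, read at 490 nm. Cutoff was the mean of negative controls plus 3 SD. The change was taken as absorbance on day 90 minus day 40.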

Vero = assay: Cytotoxicity against african green monkey Vero cells assessed as cell viability after 72 hrs by FACS analysis; format: cell-based; settings: Chlorocebus sabaeus
Trypanosoma cruzi [6] = assay: Antitrypanosomal activity against blood trypomastigote forms of Trypanosoma cruzi infected in BALB/c mouse assessed as mouse survival rate at 1 mg/kg, ip administered 7 days postinfection once daily for 5 days; format: functional
Procedure, shortened: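 T. cruzi Maracay strain; groups of five female BALB/c mice (6–8 weeks, 25–30 g) infected ip with 1 × 10³ bloodstream forms. Starting day 7 post-infection, ip dosing at 1 mg/kg/day in saline for five consecutive days; infected controls received vehicle. Mortality recorded over the study alongside parasitemia, which was counted every two days from tail blood in a Neubauer chamber.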

Trypanosoma cruzi [7] = assay: Antitrypanosomal activity against blood trypomastigote forms of Trypanosoma cruzi infected in BALB/c mouse assessed as decrease in parasitemia at 5 mg/kg, ip administered 7 days post infection once daily for 5 days measured on day 22 post infection by […] relative to control; format: functional, organism-based; design: dose 5 mg/kg; procedure, shortened: as §2
[8] = Selectivity index, ratio of IC50 for african green monkey Vero cells to IC50 for epimastigote form of Trypanosoma cruzi; format: toxicity, cell-based; settings: Vero cells (versus epimastigote form of Trypanosoma cruzi), read-out: Ratio IC50
Trypanosoma cruzi [9] = assay: Antitrypanosomal activity against metacyclic forms of Trypanosoma cruzi infected in vero cells assessed as decrease in trypomastigotes at IC25 concentration after 12 hrs; format: functional; design: scale not given: the % may be the effect or the level left
Procedure, shortened: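 Vero cells were seeded at 1 × 10^5 per well on coverslips, grown 2 days, then infected with metacyclic forms at 10:1. Compounds at IC25 were added at infection for 12 h at 37 °C, 5% CO2, then washed out. Cultures were kept 10 days with medium renewed every 48 h. Trypomastigotes released into the medium were counted.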

Trypanosoma cruzi [10] = assay: Antitrypanosomal activity against metacyclic forms of Trypanosoma cruzi infected in vero cells assessed as inhibition of infection at IC25 concentration after 12 hrs; format: functional
Procedure, shortened: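 Vero cells were seeded at 1 × 10^5 per well on coverslips, grown 2 days, and infected with metacyclic forms at 10:1, with compounds at IC25 present for 12 h at 37 °C. After washing, cultures were grown 10 days. Methanol-fixed, Giemsa-stained cells (>100 per sample) were scored for percent infected and amastigotes per cell. Results are means of four determinations.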

Mus musculus = assay: Toxicity in BALB/c mouse assessed as mortality at 5 mg/kg, ip; format: organism-based; design: dose 5 mg/kg, route intraperitoneal; settings: in vivo
Trypanosoma cruzi [11] = assay: Antitrypanosomal activity against Trypanosoma cruzi epimastigotes assessed as undulating cytoplasm membrane at IC25 concentration after 72 hrs by transmission electron microscopy; format: functional, organism-based; procedure, shortened: as §1
Trypanosoma cruzi [12] = assay: Antitrypanosomal activity against Trypanosoma cruzi epimastigotes assessed as dilated mitochondria at IC25 concentration after 72 hrs by transmission electron microscopy; format: functional, organism-based; procedure, shortened: as §1
Trypanosoma cruzi [13] = assay: Antitrypanosomal activity against Trypanosoma cruzi epimastigotes assessed as cytoplasmic membrane burst at IC25 concentration after 72 hrs by transmission electron microscopy; format: functional, organism-based; procedure, shortened: as §1
Trypanosoma cruzi [14] = assay: Antitrypanosomal activity against Trypanosoma cruzi epimastigotes assessed as star-shaped and wavy cytoplasm membrane at IC25 concentration after 72 hrs by transmission electron microscopy; format: functional, organism-based; procedure, shortened: as §1

Question: Which results are given for `C[C@H]1O[C@H](Oc2cc(O)c3c(=O)c(O[C@@H]4O[C@H](CO)[C@@H](O)[C@H](O)[C@H]4O)c(-c4ccc(O)c(O)c4)oc3c2)[C@@H](O)[C@@H](O)[C@@H]1O` [PETIOLAROSIDE]?
Answer: Activity (Trypanosoma cruzi [1]): Active; IC50 (Trypanosoma cruzi [2]): 30.3 µM; Activity (Trypanosoma cruzi [3]): 23%; Activity (Trypanosoma cruzi [4]): Active; Activity (Trypanosoma cruzi [5]): Active; IC50 (Vero): > 1000 µM; Activity (Trypanosoma cruzi [6]): Active; Activity (Trypanosoma cruzi [7]): Active; selectivity ratio [8]: > 33; Activity (Trypanosoma cruzi [9]): 72%; inhibition (INH) (Trypanosoma cruzi [10]): 68%; Activity (Mus musculus): Non-toxic

Question: With `CC(=O)O[C@H]1[C@H](Oc2c(-c3ccc(O)c(O)c3)oc3cc(O[C@H]4O[C@H](C)[C@@H](O)[C@H](O)[C@@H]4O)cc(O)c3c2=O)O[C@H](CO)[C@@H](O)[C@@H]1O` as the compound, how does the Activity (Trypanosoma cruzi [1]) read?
Answer: Active

Question: What about the IC50 (Trypanosoma cruzi [2]) of the same compound?
Answer: 27.3 µM

Question: What about the Activity (Trypanosoma cruzi [3]) of the same compound?
Answer: 23%

Question: What about the Activity (Trypanosoma cruzi [4]) of the same compound?
Answer: Active

Question: What about the Activity (Trypanosoma cruzi [5]) of the same compound?
Answer: Active

Question: What about the IC50 (Vero) of the same compound?
Answer: > 1000 µM

Question: What about the Activity (Trypanosoma cruzi [6]) of the same compound?
Answer: Active

Question: And the Activity (Trypanosoma cruzi [7])?
Answer: Active

Question: And the selectivity ratio [8]?
Answer: > 36.6

Question: What about the Activity (Trypanosoma cruzi [9]) of the same compound?
Answer: 58%

Question: What about the “inhibition (INH)” value (Trypanosoma cruzi [10]) of the same compound?
Answer: 65%

Question: And the Activity (Mus musculus)?
Answer: Non-toxic

Question: Which results are given for `O=C(Cn1ccnc1[N+](=O)[O-])NCc1ccccc1` [BENZNIDAZOLE]?
Answer: survival at 1 mg/kg (Trypanosoma cruzi [6]; route intraperitoneal): 80%; Activity (Trypanosoma cruzi [9]): 37%; inhibition (INH) (Trypanosoma cruzi [10]): 39%

Question: With `CC(=O)O[C@H]1[C@H](Oc2c(-c3ccc(O)cc3)oc3cc(O)cc(O)c3c2=O)O[C@H](CO)[C@@H](O)[C@@H]1O` as the compound, how does the Activity (Trypanosoma cruzi [1]) read?
Answer: Active

Question: What about the IC50 (Trypanosoma cruzi [2]) of the same compound?
Answer: 6.5 µM

Question: And the Activity (Trypanosoma cruzi [3])?
Answer: 23%

Question: And the Activity (Trypanosoma cruzi [4])?
Answer: Active

Question: And the Activity (Trypanosoma cruzi [11])?
Answer: Active

Question: And the Activity (Trypanosoma cruzi [5])?
Answer: Active

Question: And the IC50 (Vero)?
Answer: 294 µM

Question: What about the Activity (Trypanosoma cruzi [6]) of the same compound?
Answer: Active

Question: And the Activity (Trypanosoma cruzi [7])?
Answer: Active

Question: And the selectivity ratio [8]?
Answer: 45.2

Question: And the Activity (Trypanosoma cruzi [12])?
Answer: Active

Question: And the Activity (Trypanosoma cruzi [9])?
Answer: 78%

Question: And the Activity (Trypanosoma cruzi [13])?
Answer: Active

Question: What about the “inhibition (INH)” value (Trypanosoma cruzi [10]) of the same compound?
Answer: 88%

Question: And the Activity (Mus musculus)?
Answer: Non-toxic

Question: With `CC(=O)OC[C@H]1O[C@@H](Oc2cc(OC(C)=O)c3c(=O)c(O[C@@H]4O[C@H](COC(C)=O)[C@@H](OC(C)=O)[C@H](OC(C)=O)[C@H]4OC(C)=O)c(-c4ccc(OC(C)=O)cc4)oc3c2)[C@H](OC(C)=O)[C@@H](OC(C)=O)[C@@H]1OC(C)=O` [PAEONOSIDE DECAACETATE] as the compound, how does the Activity (Trypanosoma cruzi [1]) read?
Answer: Active

Question: And the IC50 (Trypanosoma cruzi [2])?
Answer: 17.2 µM

Question: And the Activity (Trypanosoma cruzi [3])?
Answer: 23%

Question: And the Activity (Trypanosoma cruzi [4])?
Answer: Active

Question: And the Activity (Trypanosoma cruzi [11])?
Answer: Active

Question: What about the Activity (Trypanosoma cruzi [5]) of the same compound?
Answer: Active

Question: And the IC50 (Vero)?
Answer: > 1000 µM

Question: What about the Activity (Trypanosoma cruzi [6]) of the same compound?
Answer: Active

Question: What about the Activity (Trypanosoma cruzi [7]) of the same compound?
Answer: Active

Question: What about the selectivity ratio [8] of the same compound?
Answer: > 58.1

Question: And the Activity (Trypanosoma cruzi [9])?
Answer: 85%

Question: What about the Activity (Trypanosoma cruzi [14]) of the same compound?
Answer: Active

Question: And the Activity (Trypanosoma cruzi [13])?
Answer: Active

Question: And the “inhibition (INH)” value (Trypanosoma cruzi [10])?
Answer: 82%

Question: What about the Activity (Mus musculus) of the same compound?
Answer: Non-toxic

Question: For `CC(=O)O[C@H]1[C@H](Oc2c(-c3ccc(O)cc3)oc3cc(O[C@@H]4O[C@H](CO)[C@@H](O)[C@H](O)[C@H]4O)cc(O)c3c2=O)O[C@H](CO)[C@@H](O)[C@@H]1O`, which Activity (Trypanosoma cruzi [1]) is on record?
Answer: Active

Question: And the IC50 (Trypanosoma cruzi [2])?
Answer: 21.7 µM

Question: And the Activity (Trypanosoma cruzi [3])?
Answer: 23%

Question: And the Activity (Trypanosoma cruzi [4])?
Answer: Active

Question: And the Activity (Trypanosoma cruzi [5])?
Answer: Active

Question: And the IC50 (Vero)?
Answer: > 1000 µM

Question: And the Activity (Trypanosoma cruzi [6])?
Answer: Active

Question: What about the Activity (Trypanosoma cruzi [7]) of the same compound?
Answer: Active

Question: What about the selectivity ratio [8] of the same compound?
Answer: > 46.1

Question: And the Activity (Trypanosoma cruzi [9])?
Answer: 77%

Question: And the “inhibition (INH)” value (Trypanosoma cruzi [10])?
Answer: 85%

Question: And the Activity (Mus musculus)?
Answer: Non-toxic

Question: Which results are given for `O=c1c(O[C@@H]2O[C@H](CO)[C@@H](O)[C@H](O)[C@H]2O)c(-c2ccc(O)cc2)oc2cc(O)cc(O)c12` [ASTRAGALIN]?
Answer: Activity (Trypanosoma cruzi [1]): Active; IC50 (Trypanosoma cruzi [2]): 15.7 µM; Activity (Trypanosoma cruzi [3]): 23%; Activity (Trypanosoma cruzi [4]): Active; Activity (Trypanosoma cruzi [11]): Active; Activity (Trypanosoma cruzi [5]): Active; IC50 (Vero): 174 µM; Activity (Trypanosoma cruzi [6]): Active; Activity (Trypanosoma cruzi [7]): Active; selectivity ratio [8]: 11.1; Activity (Trypanosoma cruzi [9]): 65%; Activity (Trypanosoma cruzi [13]): Active; inhibition (INH) (Trypanosoma cruzi [10]): 64%; Activity (Mus musculus): Non-toxic

Question: With `CC(=O)OC[C@H]1O[C@@H](Oc2c(-c3ccc(OC(C)=O)cc3)oc3cc(OC(C)=O)cc(OC(C)=O)c3c2=O)[C@H](OC(C)=O)[C@@H](OC(C)=O)[C@@H]1OC(C)=O` [ASTRAGALIN HEPTAACETATE] as the compound, how does the Activity (Trypanosoma cruzi [1]) read?
Answer: Active

Question: And the IC50 (Trypanosoma cruzi [2])?
Answer: 0.8 µM

Question: What about the Activity (Trypanosoma cruzi [3]) of the same compound?
Answer: 23%

Question: And the Activity (Trypanosoma cruzi [4])?
Answer: Active

Question: What about the Activity (Trypanosoma cruzi [5]) of the same compound?
Answer: Active

Question: What about the IC50 (Vero) of the same compound?
Answer: 164 µM

Question: What about the Activity (Trypanosoma cruzi [6]) of the same compound?
Answer: Active

Question: What about the Activity (Trypanosoma cruzi [7]) of the same compound?
Answer: Active

Question: And the selectivity ratio [8]?
Answer: 205

Question: What about the Activity (Trypanosoma cruzi [9]) of the same compound?
Answer: 95%

Question: What about the “inhibition (INH)” value (Trypanosoma cruzi [10]) of the same compound?
Answer: 91%

Question: What about the Activity (Mus musculus) of the same compound?
Answer: Non-toxic
